Compound activity as filed in PubChem BioAssay.
HKDC1 inh – HKDC1 (human) hexokinase inhibition; Q2TB90; recombinant HKDC1, G6PDH/diaphorase resazurin coupled fluorescence; inhibition, % at 20 µM; 340,000 tested, 0.16% active; AID 493160;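 active = inhibition above about 35% when tested at 20 µM, limit read from the data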;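 also: plate controls were DMSO wells with enzyme for no effect and DMSO wells lacking enzyme for full effect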
Target sequence (Q2TB90 whole entry, looked up): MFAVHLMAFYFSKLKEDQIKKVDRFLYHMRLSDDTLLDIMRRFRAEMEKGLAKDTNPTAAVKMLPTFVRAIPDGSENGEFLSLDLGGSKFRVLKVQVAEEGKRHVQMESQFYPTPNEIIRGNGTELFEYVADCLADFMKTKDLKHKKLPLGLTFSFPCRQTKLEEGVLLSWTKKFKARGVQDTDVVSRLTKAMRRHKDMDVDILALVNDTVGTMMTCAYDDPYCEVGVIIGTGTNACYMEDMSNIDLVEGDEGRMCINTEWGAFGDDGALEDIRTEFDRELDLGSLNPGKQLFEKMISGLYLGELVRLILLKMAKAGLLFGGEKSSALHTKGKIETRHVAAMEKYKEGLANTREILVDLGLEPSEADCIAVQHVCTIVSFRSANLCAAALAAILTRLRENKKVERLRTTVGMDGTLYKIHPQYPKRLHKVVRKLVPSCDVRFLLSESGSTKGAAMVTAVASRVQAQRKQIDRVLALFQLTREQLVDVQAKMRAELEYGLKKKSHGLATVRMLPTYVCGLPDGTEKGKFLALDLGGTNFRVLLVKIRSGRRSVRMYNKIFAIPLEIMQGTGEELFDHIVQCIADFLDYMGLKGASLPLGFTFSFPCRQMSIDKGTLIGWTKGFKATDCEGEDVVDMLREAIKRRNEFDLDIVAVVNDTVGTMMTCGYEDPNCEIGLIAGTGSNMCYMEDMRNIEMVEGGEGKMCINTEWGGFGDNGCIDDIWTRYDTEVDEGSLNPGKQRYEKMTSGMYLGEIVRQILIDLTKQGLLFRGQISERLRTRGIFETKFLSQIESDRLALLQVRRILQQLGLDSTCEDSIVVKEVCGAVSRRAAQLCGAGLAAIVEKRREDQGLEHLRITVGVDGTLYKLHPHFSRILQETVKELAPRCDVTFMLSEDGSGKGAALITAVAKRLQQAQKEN
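Test system: Recombinant HKDC1 (HK5) hexokinase enzyme, produced in-house | Input: HKDC1 at 5 µg/mL | Buffer or medium: Tris pH 8.0 buffer with MgCl2, Tween-20, BSA, BME | Schedule: 90 min reaction incubation at room temperature, dark | Technique: Resazurin-to-resorufin fluorescence via G6PDH and diaphorase coupling, 525/613 nm | Controls: DMSO wells with and without enzyme mix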
Diaph inh CS – inhibits diaphorase or chemically oxidizes, flagging diaphorase assay artifacts; diaphorase resazurin-to-resorufin fluorescence, NADH, 16 min; bacterial (C. kluyveri) enzyme, not human; 190,000 tested, 0.69% active; inhibition, % at 20 µM;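 active = primary screen inhibition at 20 µM above a set limit, cut at about 50% in these data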;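 also: plate controls were DMSO with full reaction for no effect and wells lacking NADH for full effect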
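System: Diaphorase enzyme from Clostridium kluyveri | Amount: Enzyme working solution with 0.14 U/mL diaphorase | Benchmarks: No-NADH positive control and DMSO neutral control | Signal: Fluorescence of resorufin formed from resazurin, Ex 544/Em 590 nm | Schedule: 16-min room-temperature incubation before reading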
Diaph act CS – diaphorase activation or chemical reduction counter-screen | Diaphorase/resazurin coupled assay, resorufin fluorescence, 16 min; hits give high values; 1 = vehicle wells, 0 = NADH-free wells | activation factor at 20 µM | 190,000 tested, 0.005% active | AID 1229;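 active = diaphorase activity raised at least twofold by the compound at 20 µM; inactive = activation factor below 2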
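System – purified diaphorase enzyme from Clostridium kluyveri · Input – enzyme 0.07 U/mL final · Also added – final NADH 0.114 mM, resazurin 0.1 mM · Measured by – fluorescence of resorufin, 544 nm excitation, 590 nm emission · Timing – 16 min enzyme reaction, ambient temperature · Measure – resorufin increase flagging diaphorase activators or reducers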
PfG6PD inh – PfG6PD (Plasmodium falciparum) enzyme inhibition; PfGluPho enzyme, NADPH resazurin-diaphorase fluorescence; 350,000 tested, 0.78% active; inhibition, % at 20 µM;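 active = inhibition reaching at least a set limit at 20 µM in the primary screen, cut at about 59% in these data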;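 also: 0% = DMSO wells with substrate and 100% = DMSO wells lacking glucose-6-phosphate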
G6PDH CS – counter-screen for G6PDH assay hits: L. mesenteroides G6PDH inhibition. Purified L. mesenteroides G6PDH, diaphorase/resazurin coupled fluorescence, 45 min. inhibition, % at 5 µM. 200,000 tested, 0.12% active; in the data active = inhibition above about 50%
PfG6PD confirm – PfG6PD inhibition, single-dose confirmed. shares compounds with PfG6PD inh. 2,400 tested, 34% active. recombinant PfGluPho, NADPH-diaphorase-resazurin fluorescence. AID 504753. inhibition, % at 20 µM;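 active = inhibition of at least 50% at 20 µM in any single replicate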;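 also: 0% = DMSO with substrate and 100% = DMSO lacking glucose-6-phosphate substrate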
Diaph ctr 10uM – counter-screen for P. falciparum G6PD inhibitors: diaphorase inhibitors, oxidizers; shares compounds with PfG6PD inh; diaphorase-coupled resazurin reduction, fluorescence, NADPH 10 uM; inhibition, % at 20 µM; 820 tested, 39% active;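 active = average inhibition reaching 50% or more with the compound at 20 µM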;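 also: resorufin red fluorescence formed as diaphorase reduces resazurin using NADPH; 0% = DMSO with enzyme and 100% = DMSO without enzyme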
Diaph ctr 30uM – diaphorase inhibition or oxidation at 30 uM NADPH; shares compounds with PfG6PD inh; Diaphorase/resazurin coupled assay, resorufin fluorescence; inhibition, % at 20 µM; 820 tested, 29% active; AID 504863;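 active = inhibition averaging 50% or more, tested at 20 µM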;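 also: 0% = DMSO with enzyme and 100% = DMSO wells lacking diaphorase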
* marks the source's active call; other numbers are inactive results; / = no result given. Most compounds without a hit are left out; they make up all but 1.2% or so of the library.

SMILES	HKDC1 inh	Diaph inh CS	Diaph act CS	PfG6PD inh	G6PDH CS	PfG6PD confirm	others
Cc1cc(SCC(=O)N/N=C/c2ccco2)nc2ccccc12	4	16	0.8	80*	6	52*	Diaph ctr 10uM=58*;Diaph ctr 30uM=48
COC(=O)c1cn(C(=O)c2ccc3c(c2)OCO3)c2ccccc12	/	/	/	9	/	/
O=C(CSc1nc2cc(Cl)ccc2s1)c1cc2ccccc2o1	0	0	1	64*	2	5
CCC(=O)NC(c1cccs1)c1cc([N+](=O)[O-])c2cccnc2c1O (configuration not stated)	9	31	0.7	34	38	/
CSCCC(NC(=O)CCNC(=O)c1ccccc1Cl)c1nc2ccccc2[nH]1 (configuration not stated)	-2	/	/	-19	/	/
COC(=O)C1=C(C)NC(C)=C(C(=O)OCC(C)C)C1c1ccccc1[N+](=O)[O-] (configuration not stated)	-3	/	/	62*	/	2
CCOc1ccc2c(c1)C(=O)C(=O)N2CC1COc2ccccc2O1 (configuration not stated)	24	/	/	63*	/	11
O=[N+]([O-])c1ccc2nc(-c3ccncc3)[nH]c2c1	6	/	/	35	/	/
COC(=O)CCC(=O)OC1(C)C(=O)C=C2C=C(C3CC3)N(C(CO)CO)C=C2C1=O (configuration not stated)	17	/	/	52	/	/
Cc1cc(C)nc(NC(N)=NCCc2ccccc2)n1	-4	/	/	79*	/	51*	Diaph ctr 10uM=49;Diaph ctr 30uM=48
CCCCN(CCCC)C(=O)c1sc2nc(N3CCOCC3)c3c(c2c1N)CCCC3	6	/	/	71*	/	-6
Cc1ccc(NC(=O)CN2C(=O)NC3(CCCc4ccccc43)C2=O)c(C)c1 (configuration not stated)	2	/	/	-9	/	/
O=C(CNC(=O)c1ccc([N+](=O)[O-])cc1)c1ccccc1	9	2	1	9	4	/
COC(=O)c1sc(=S)n(-c2cc(F)ccc2F)c1N	-19	12	0.9	60*	-2	21
CC1CCN(C(=O)COC(=O)c2cccc(S(=O)(=O)N3CCOCC3)c2)CC1	/	/	/	-15	/	/
O=C(CN1C(=O)C2CC=CCC2C1=O)Nc1ccc(Br)cc1 (configuration not stated)	-8	/	/	1	/	/
CCOC(=O)c1sc(=S)n(-c2cc(OC)ccc2OC)c1N	-15	13	0.9	78*	2	45
CN1c2cccc3cccc(c23)N(C)C1(C)C	14	52*	0.5	71*	8	39
Cc1ccc(-c2ccc(=O)n(CCC(=O)NCCN3CCCCC3C)n2)cc1 (configuration not stated)	-12	8	0.9	-21	-9	/
COc1ccc(N2CSC3=C(C#N)C(c4cc(OC)c(OC)cc4OC)CC(=O)N3C2)c(OC)c1 (configuration not stated)	13	66*	0.3	102*	44	74*	Diaph ctr 10uM=6;Diaph ctr 30uM=7
Cc1ccn2c(Cc3ccccc3)c(-c3ccccc3)nc2c1	/	/	/	12	/	/
CC1(OC(=O)CCc2ccccc2)C(=O)C=C2C=C(c3ccc(C#N)cc3)N(C3CC3)C=C2C1=O (configuration not stated)	30	/	/	83*	/	49
O=C(Nc1ccc(N2CCN(C(=O)c3ccco3)CC2)c(Cl)c1)c1cc2ccccc2o1	2	20	0.8	90*	4	43*	Diaph ctr 10uM=47;Diaph ctr 30uM=44
COC(=O)CCC(=O)OC1(C)C(=O)C=C2C=C(C3CC3)N(c3ccccc3)C=C2C1=O (configuration not stated)	16	/	/	66*	/	37
O=C(Cc1ccccc1)NCC(=O)OCC(=O)c1ccc([N+](=O)[O-])cc1	-1	8	0.9	68*	-3	67*	Diaph ctr 10uM=-2;Diaph ctr 30uM=-6
SMILES	HKDC1 inh	Diaph inh CS	Diaph act CS	PfG6PD inh	G6PDH CS	PfG6PD confirm	others
O=C(COc1cccc(Cl)c1)N/N=C\c1cc2ccccc2nc1Cl	-8	2	1	2	1	/
O=[N+]([O-])c1ccc(S(=O)Cc2ccccc2)c([N+](=O)[O-])c1 (configuration not stated)	14	/	/	58	/	/
CN(C)S(=O)(=O)c1cccc(C(=O)Nc2cc(S(=O)(=O)N3CCOCC3)ccc2N2CCCC2)c1	-11	/	/	66*	/	34
S=C(NCc1ccccc1)NNc1nc2ccccc2[nH]1	13	22	0.8	77*	-2	45
CCOc1ccc(Cl)cc1S(=O)(=O)N1CCC(C(=O)NCC2CCCO2)CC1 (configuration not stated)	0	/	/	-15	/	/
Cc1cc(=O)oc2cc(OCC(=O)N3CCOCC3)ccc12	2	8	0.9	68*	1	28
CN(C)S(=O)(=O)c1cccc(C(=O)Nc2cc(S(=O)(=O)N3CCOCC3)ccc2O)c1	-4	/	/	11	/	/
O=C(CN1CCN(c2ccc(O)cc2)CC1)NCC(=O)Nc1ccc(F)c(F)c1F	3	/	/	67*	/	33
COc1cc(N)c2ncccc2c1OC	6	/	/	70*	/	74*	Diaph ctr 10uM=22;Diaph ctr 30uM=8
OCC[C@H]1C[C@H](O)[C@@H](O)[C@@]2(CCCc3ccccc3O2)O1	2	/	/	-7	/	/
CCCCCCn1c(=O)n2n(c1=O)[C@@H]1CN(S(=O)(=O)c3ccc(C)cc3)C[C@]1(O)[C@@H](OC(=O)Nc1cccs1)C2	/	/	/	45	/	/
O=[N+]([O-])c1c(Nc2ccc(O)cc2)cc(Cl)c2nonc12	17	/	/	60*	/	23
NS(=O)(=O)c1ccc(N/N=C/c2ccc(O)cc2O)c([N+](=O)[O-])c1	1	/	/	1	/	/
CC(C)S(=O)(=O)C1=NSC2=NC(=O)/C(=C\c3ccc(-c4ccccc4)o3)C(=N)N21	4	24	0.8	-31	-5	/
Cc1ccc(CNS(=O)(=O)c2ccc(Cl)s2)cc1	/	/	/	-1	/	/
Nc1ccc(S(N)(=O)=O)cc1	-4	/	/	-3	/	/
COc1cc(NC(=O)CSc2nnc3ccccn23)cc(OC)c1OC	/	/	/	14	/	/
COc1ccc(/C=C(\C#N)C(=O)Nc2cc(S(=O)(=O)N3CCOCC3)ccc2N2CCCC2)cc1	-10	22	0.8	64*	-2	36
CC(=O)c1c(C)oc2ccc(N(C(C)=O)S(=O)(=O)c3cccc4cccnc34)cc12	3	/	/	10	/	/
Cc1cc(Cl)ccc1NC(=S)N1CCN(C(=O)c2ccco2)CC1	-6	/	/	13	/	/
COc1ccc(/C=N/NC(=O)C(=O)/C=C2\NC3(CCCC3)Cc3ccccc32)cc1	-3	36	0.6	10	-29	/
COc1cc(C(=O)Nc2cccc(S(=O)(=O)N3CCCC3)c2)cc(OC)c1C	4	/	/	60*	/	-8
Cc1cccc(C(O)c2cnc(C)n2Cc2ccccc2)c1 (configuration not stated)	/	/	/	-4	/	/
